Results: ChEMBL document CHEMBL1126099, “Synthesis and biological characterization of alpha-(4-fluorophenyl)-4-(5-fluoro-2-pyrimidinyl)-1-piperazinebutanol and analogues as potential atypical antipsychotic agents” (J Med Chem, 1992)
pIC50, pKd: −log10 of the molar value. Active and inactive are the calls of the source. The calls are words filed in the database; no cut-off is given here.

Legend:
[1] = molecular target: T1, Adrenergic receptor alpha-1 (Rattus norvegicus, UniProt P15823+P23944+P43140); assay: Inhibition of [3H]WB-4101 binding to rat cortical Alpha-1 adrenergic receptor in vitro; format: protein assay
T1 sequence (P15823 whole entry): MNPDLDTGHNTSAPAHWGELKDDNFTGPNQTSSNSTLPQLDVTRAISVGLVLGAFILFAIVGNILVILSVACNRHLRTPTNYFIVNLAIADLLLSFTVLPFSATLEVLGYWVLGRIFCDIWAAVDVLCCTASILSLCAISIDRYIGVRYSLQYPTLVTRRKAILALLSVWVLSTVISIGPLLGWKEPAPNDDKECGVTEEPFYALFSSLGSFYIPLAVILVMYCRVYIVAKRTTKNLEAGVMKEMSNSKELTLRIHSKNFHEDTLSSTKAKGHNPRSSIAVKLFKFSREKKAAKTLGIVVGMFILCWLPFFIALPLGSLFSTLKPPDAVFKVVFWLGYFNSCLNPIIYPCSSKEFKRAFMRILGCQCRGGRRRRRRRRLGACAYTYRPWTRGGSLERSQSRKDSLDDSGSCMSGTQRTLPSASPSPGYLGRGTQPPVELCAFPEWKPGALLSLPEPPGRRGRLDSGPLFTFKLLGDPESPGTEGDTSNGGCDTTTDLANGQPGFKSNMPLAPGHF
T1 sequence (P23944 whole entry): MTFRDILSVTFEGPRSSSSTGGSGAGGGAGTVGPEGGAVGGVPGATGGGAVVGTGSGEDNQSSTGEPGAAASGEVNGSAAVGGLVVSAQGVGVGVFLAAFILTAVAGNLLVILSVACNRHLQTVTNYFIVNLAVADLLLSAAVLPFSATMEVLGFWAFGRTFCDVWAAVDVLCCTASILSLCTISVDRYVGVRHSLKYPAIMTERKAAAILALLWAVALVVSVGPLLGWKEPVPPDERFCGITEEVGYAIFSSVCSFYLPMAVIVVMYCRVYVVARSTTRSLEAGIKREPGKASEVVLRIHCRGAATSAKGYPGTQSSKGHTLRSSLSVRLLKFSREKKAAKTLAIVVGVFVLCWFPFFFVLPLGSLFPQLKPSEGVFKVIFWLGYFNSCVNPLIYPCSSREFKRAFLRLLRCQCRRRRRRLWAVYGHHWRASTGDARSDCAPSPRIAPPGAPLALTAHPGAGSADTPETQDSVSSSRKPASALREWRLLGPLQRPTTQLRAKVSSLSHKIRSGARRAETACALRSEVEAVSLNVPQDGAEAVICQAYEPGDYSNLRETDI
T1 sequence (P43140 whole entry): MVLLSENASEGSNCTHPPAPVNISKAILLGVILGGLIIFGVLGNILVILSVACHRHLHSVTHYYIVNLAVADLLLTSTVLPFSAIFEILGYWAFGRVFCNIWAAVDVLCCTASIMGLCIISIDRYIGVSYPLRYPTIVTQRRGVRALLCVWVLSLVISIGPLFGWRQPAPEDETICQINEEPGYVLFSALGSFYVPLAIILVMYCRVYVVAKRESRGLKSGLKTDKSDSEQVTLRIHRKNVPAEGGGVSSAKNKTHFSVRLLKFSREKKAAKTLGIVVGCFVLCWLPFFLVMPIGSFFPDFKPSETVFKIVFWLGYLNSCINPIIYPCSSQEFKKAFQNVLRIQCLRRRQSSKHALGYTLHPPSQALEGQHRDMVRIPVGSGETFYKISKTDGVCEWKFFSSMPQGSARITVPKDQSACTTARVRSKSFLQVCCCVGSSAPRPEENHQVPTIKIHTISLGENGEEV
How it was run: (§1)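 Competition binding against tritiated radioligand. Test drug was run at five concentrations in a single experiment, and IC50 (nM) was derived from displacement.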

[2] = molecular target: T2, Sigma non-opioid intracellular receptor 1 (Rattus norvegicus, UniProt Q9R0C9); assay: Displacement of (+)-[3H]-3-PPP from rat cortical sigma site; how it was run: as §1
T2 sequence (Q9R0C9 whole entry): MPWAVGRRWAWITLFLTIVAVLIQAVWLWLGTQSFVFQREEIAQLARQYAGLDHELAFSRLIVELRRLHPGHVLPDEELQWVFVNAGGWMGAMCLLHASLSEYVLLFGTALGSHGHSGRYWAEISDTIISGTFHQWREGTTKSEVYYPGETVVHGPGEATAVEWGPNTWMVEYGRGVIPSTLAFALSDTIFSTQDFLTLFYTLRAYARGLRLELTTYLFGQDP

[3] = species on record: Rattus norvegicus; assay: Effective peroral dose for inhibition of conditioned avoidance response in rats; format: functional; details: po
[4] = molecular target: D(2) dopamine receptor (Rattus norvegicus, UniProt P61169); assay: In vitro inhibitory against radioligand [3H]spiperone binding to rat striatal Dopamine receptor D2; how it was run: as §1
Sequence of D(2) dopamine receptor (P61169 whole entry): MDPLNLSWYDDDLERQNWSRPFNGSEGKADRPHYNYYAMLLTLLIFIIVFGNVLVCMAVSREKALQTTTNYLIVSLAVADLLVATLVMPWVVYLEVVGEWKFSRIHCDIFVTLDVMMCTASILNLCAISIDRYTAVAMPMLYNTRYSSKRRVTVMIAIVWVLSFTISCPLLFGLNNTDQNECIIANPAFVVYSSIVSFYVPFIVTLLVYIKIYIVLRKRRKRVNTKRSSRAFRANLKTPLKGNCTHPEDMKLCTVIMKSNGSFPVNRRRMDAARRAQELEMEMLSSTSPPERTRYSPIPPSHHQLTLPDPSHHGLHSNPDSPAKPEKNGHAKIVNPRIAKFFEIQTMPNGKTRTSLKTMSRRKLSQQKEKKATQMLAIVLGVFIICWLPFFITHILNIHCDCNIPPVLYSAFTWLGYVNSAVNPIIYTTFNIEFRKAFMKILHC

[5] = species on record: Rattus norvegicus; assay: Inhibition of apomorphine-induced stereotypy in rats via peroral route; format: functional; details: Rattus norvegicus, po; read-out: ED50
[6] = tested on: Rattus norvegicus; assay: Effective in vivo peroral dose against induction of catalepsy in rats; format: functional
[7] = tested on: Rattus norvegicus; assay: Effective dose for reversal of trifluoperazine-induced catalepsy in rats; I=Inactive (ED50 mg/Kg); format: functional, organism-based
[8] = species on record: Rattus norvegicus; assay: Effective dose for ethanol potentiation in rats; format: functional
[9] = species on record: Mus musculus; assay: Effective dose for inhibition of physostigmine induced lethality in mouse; format: functional
[10] = species on record: Mus musculus; assay: Effective dose for inhibition of norepinephrine induced lethality in mouse; format: functional
[11] = species on record: Rattus norvegicus; assay: Effective dose for motor incoordination in rats was determined by rotarod method; format: functional
[12] = species on record: Rattus norvegicus; assay: Effective dose for inhibition of spontaneous motor activity in rats; format: functional
[13] = tested on: Rattus norvegicus; assay: Effect of chronic administration at a peroral dose of 15 mg/Kg qd for 29 days on D2 receptor binding in rat striata; format: functional, organism-based
How it was run: (§2)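 Rats dosed orally once daily for 29 days with vehicle or test drug. Striatal D2 receptor number (Bmax, fmol/mg protein) and affinity (KD, pM) were then measured. Values are mean ± SEM for the number of preparations, with significance versus vehicle by Student's t-test (p < 0.05).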

[14] = tested on: Rattus norvegicus; assay: Bmax (D2 receptor number) was determined after peroral administration of 30 mg/Kg in rats qd for 29 days; format: functional; how it was run: as §2
[15] = tested on: Rattus norvegicus; assay: Effect of chronic administration at a peroral dose of 30 mg/Kg qd for 29 days on D2 receptor binding in rat striata; format: functional, organism-based; how it was run: as §2
[16] = tested on: Rattus norvegicus; assay: Bmax (D2 receptor number) was determined after peroral administration of 15 mg/Kg in rats qd for 29 days; format: functional; how it was run: as §2
[17] = molecular target: T1, Adrenergic receptor alpha-1; assay: Inhibitory concentration against radioligand [3H]-WB- 4101 binding to rat cortical Alpha-1 adrenergic receptor; format: protein assay; how it was run: as §1
[18] = molecular target: T1, Adrenergic receptor alpha-1; assay: In vitro inhibitory concentration against radioligand [3H]WB-4101 binding to rat cortical alpha-1 adrenergic receptor; format: protein assay
[19] = molecular target: T2, Sigma non-opioid intracellular receptor 1; assay: Compound was tested in vitro for its ability to displace radioligand (+)-[3H]-3-PPP from rat cortical sigma receptor
[20] = Rattus norvegicus, po, read-out: ED50

Row | IC50 [1] [nM] | pIC50 [2] | pIC50 [4] | SMILES | ED50 [3] [mg/kg] | ED50 [5] [mg/kg] | also measured
1 | 446 | ~6.00 | < 6.00 | NC(CCCN1CCN(c2ncc(F)cn2)CC1)c1ccc(F)cc1 (configuration not stated) | > 100 | – | –
2 | 400 | < 6.00 | 6.70 | OC(CCCN1CCN(c2ncccn2)CC1)(c1ccc(F)cc1)c1ccc(F)cc1 | 52.9 | > 50 | –
3 | 6 | 6.37 | 6.17 | O=C(CCCN1CCN(c2ncccn2)CC1)c1ccc(F)cc1 | 25.3 | 21.6 | ED50 [6, 20]: > 100 mg/kg
4 | 305 | 7.59 | < 6.00 | CSc1nc(N2CCN(CCCC(O)c3ccc(F)cc3)CC2)ncc1F (configuration not stated) | > 100 | > 100 | –
5 | 72 | 7.07 | 5.66 | O=C(CCCN1CCN(c2ncc(Br)cn2)CC1)c1ccc(F)cc1 | > 100 | – | –
6 | 375 | < 6.00 | 5.77 | Fc1ccc(/C=C(\CCN2CCN(c3ncccn3)CC2)c2ccc(F)cc2)cc1 | > 100 | – | –
7 | 29 | 6.89 | – | O=C(CCCN1CCN(c2ncc(F)cn2)CC1)c1ccc(F)cc1 | 36.3 | 58.9 | ED50 [6, 20]: 144 mg/kg
8 | 162 | 6.89 | 5.86 | OC(CCCN1CCN(c2ncccn2)CC1)c1ccc(F)cc1 (configuration not stated) | 25 | 32.3 | ED50 [6, 20]: > 100 mg/kg
9 | – | – | – | O=C(CCN1CCN(c2ncc(F)cn2)CC1)c1ccc(F)cc1 | > 100 | > 100 | IC50 [18]: 523 nM; pIC50 [19]: 7.16
10 | 51 | – | 6.09 | O=C(CCCN1CCN(c2ncc(Cl)cn2)CC1)c1ccc(F)cc1 | > 100 | – | –
11 | 95 | 6.92 | 6.40 | CSc1nc(N2CCN(CCCC(=O)c3ccc(F)cc3)CC2)ncc1F | > 100 | > 100 | –
12 | – | 6.96 | 5.67 | CC(O)(CCCN1CCN(c2ncc(F)cn2)CC1)c1ccc(F)cc1 (configuration not stated) | > 25 | > 50 | ED50 [6, 20]: > 100 mg/kg

Row | SMILES | IC50 [1] [nM] | pIC50 [2] | pIC50 [4] | ED50 [3] [mg/kg] | ED50 [5] [mg/kg] | also measured
13 | CSc1ccc2c(c1)N(CCC1CCCCN1C)c1ccccc1S2 (configuration not stated) [THIORIDAZINE] | – | 6.12 | – | – | 280 | Activity [7]: inactive; ED50 [8]: 56 mg/kg; ED50 [9]: 45 mg/kg; ED50 [10]: 2.2 mg/kg; ED50 [11]: 20 mg/kg; ED50 [12]: 33 mg/kg
14 | OC(CCCN1CCN(c2ncc(F)cn2)CC1)c1ccc(F)cc1 (stereo in doubt; 16) [BMY-14802] | 520 | – | – | – | 33 | pKd [13]: 9.92; Bmax [14]: 212 fmol/mg protein; pKd [15]: 10.00; Bmax [16]: 233 fmol/mg protein; ED50 [6]: >100 mg/kg; ED50 [8]: 20.1 mg/kg; ED50 [9]: > 100 mg/kg; ED50 [10]: > 100 mg/kg; ED50 [11]: 43.5 mg/kg; IC50 [17]: 460 nM; ED50 [12]: 87.3 mg/kg
